Reference: ChEMBL document CHEMBL4152387, “Discovery of a Potent Grp94 Selective Inhibitor with Anti-Inflammatory Efficacy in a Mouse Model of Ulcerative Colitis” (J Med Chem, 2018)
pIC50, pKd: −log10 of the molar value. The source made the active and inactive calls. No cut-off for these calls is given here.

Assays:
[1] = species: Canis lupus familiaris; assay: Inhibition of FITC-geldanamycin binding to dog GST-tagged GRP94 N41 deletion mutant (69 to 337 residues) expressed in Escherichia coli BL21star (DE3) at 100 uM after 4 hrs by FP assay relative to control
[2] = Inhibition of FITC-geldanamycin binding to dog GST-tagged GRP94 N41 deletion mutant (69 to 337 residues) expressed in Escherichia coli BL21star (DE3) after 4 hrs by GM-FITC-based FP assay; design: species or system Canis lupus familiaris
[3] = target: T1, Heat shock protein HSP 90-alpha (Homo sapiens, UniProt P07900); assay: Inhibition of FITC-geldanamycin binding to human His-tagged HSP90alpha N-terminal domain (1 to 236 residues) expressed in Escherichia coli BL21star (DE3) at 100 uM after 4 hrs by FP assay relative to control
Outline: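 Hsp90αN (15 nM final) with GM-FITC (6 nM final) and compound in HEPES/KCl/MgCl2 buffer pH 7.4 with NP40, DTT, BGG; 4 h at 4 °C in dark; FP at ex 485/em 535 nm; inhibition computed against GM-FITC-only and protein-plus-probe controls; n = 3.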

[4] = Binding affinity to dog His-tagged biotinylated GRP94 N41 deletion mutant (69 to 337 residues) expressed in Escherichia coli BL21star (DE3) by biolayer interferometry; design: species or system Canis lupus familiaris
Outline: (§1)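 His-tagged Grp94N biotinylated at one molar ratio in PBS pH 7.4, dialysed overnight, loaded at 400 nM on streptavidin biosensors after 10 min prewetting in PBS, 0.05% BSA, 0.01% Tween-20. Four compound concentrations in this buffer tested; binding recorded at 30 °C by biolayer interferometry.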

[5] = target: T1, Heat shock protein HSP 90-alpha; assay: Binding affinity to human His-tagged HSP90alpha N-terminal domain (1 to 236 residues) expressed in Escherichia coli BL21star (DE3) by biolayer interferometry
Outline: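 His-tagged Hsp90N biotinylated in PBS pH 7.4 (one molar ratio), dialysed overnight, immobilized at 400 nM on streptavidin sensors; kinetics buffer PBS, 0.05% BSA, 0.01% Tween-20; four compound concentrations; 30 °C biolayer interferometry.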

[6] = target: Endoplasmin (Homo sapiens, UniProt P14625); assay: Inhibition of GRP94 in human PANC1 cells assessed as down-regulation of integrin alphaL levels after 36 hrs by Western blot analysis; assay type: cell-based
Chain of Endoplasmin (P14625 whole entry): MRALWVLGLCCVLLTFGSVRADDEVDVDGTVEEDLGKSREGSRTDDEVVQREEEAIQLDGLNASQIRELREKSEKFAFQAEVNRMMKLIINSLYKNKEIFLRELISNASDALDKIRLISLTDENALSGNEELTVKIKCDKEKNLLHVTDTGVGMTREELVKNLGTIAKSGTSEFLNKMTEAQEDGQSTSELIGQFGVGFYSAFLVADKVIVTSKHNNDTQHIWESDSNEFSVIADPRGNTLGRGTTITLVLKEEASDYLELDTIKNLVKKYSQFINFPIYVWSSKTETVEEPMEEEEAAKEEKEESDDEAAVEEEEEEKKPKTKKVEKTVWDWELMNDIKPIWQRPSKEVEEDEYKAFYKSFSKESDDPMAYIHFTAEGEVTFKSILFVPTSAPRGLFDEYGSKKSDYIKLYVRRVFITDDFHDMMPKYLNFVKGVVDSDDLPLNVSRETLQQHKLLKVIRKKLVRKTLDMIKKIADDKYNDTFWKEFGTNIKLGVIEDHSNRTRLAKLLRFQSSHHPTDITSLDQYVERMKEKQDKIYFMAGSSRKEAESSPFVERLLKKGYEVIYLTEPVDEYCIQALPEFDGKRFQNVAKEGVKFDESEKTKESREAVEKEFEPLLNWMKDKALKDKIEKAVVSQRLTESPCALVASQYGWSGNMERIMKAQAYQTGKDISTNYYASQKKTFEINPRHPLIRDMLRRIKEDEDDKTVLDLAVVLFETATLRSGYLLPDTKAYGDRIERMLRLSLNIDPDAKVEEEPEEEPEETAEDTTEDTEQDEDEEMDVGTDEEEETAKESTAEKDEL
Outline: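 Panc-1 cells treated 36 h at indicated concentrations; cell surface protein extracted with a membrane-fractionation kit; Western blot for integrin α2 and αL with β-actin loading control, infrared fluorescent secondary detection.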

[7] = target: T1, Heat shock protein HSP 90-alpha; assay: Inhibition of HSP90alpha in human PANC1 cells assessed as up-regulation of Hsp70 at 1 to 5 uM after 36 hrs by Western blot analysis; assay type: cell-based
Outline: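 Panc-1 cells treated 36 h; total protein lysate with protease/phosphatase inhibitors; equal protein by BCA on SDS-PAGE, PVDF, Western blot for Hsp70 and Akt, β-actin loading control; AT13387 reference.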

[8] = system: Mus musculus; assay: Anti-inflammatory activity in C57BL/6 mouse model of DSS-induced ulcerative colitis assessed reduction in disease activity index at 10 to 30 mg/kg, ip qd co-administrated with DSS measured until day 7 post dose; assay type: functional, organism-based
Outline: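 Male C57BL/6 mice (20−22 g), n = 8 per group, 3% DSS in drinking water for 7 days with ip qd dosing at 10 or 30 mg/kg; vehicle for normal and disease controls. Body weight, stool consistency and rectal bleeding recorded daily; DAI scored from weight loss, stool consistency and stool blood.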

[9] = system: Mus musculus; assay: Anti-inflammatory activity in C57BL/6 mouse model of DSS-induced ulcerative colitis assessed mortality at 10 mg/kg, ip qd co-administrated with DSS measured on day 7 post dose; assay type: functional, organism-based
Outline: (§2)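 Male C57BL/6 mice (20−22 g), randomized, n = 8 per group; 3% DSS (36−50 KD) in drinking water for 7 days, with compound given ip once daily alongside; normal and disease controls received vehicle. Deaths counted at day 7.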

[10] = system: Mus musculus; assay: Anti-inflammatory activity in C57BL/6 mouse model of DSS-induced ulcerative colitis assessed mortality at 30 mg/kg, ip qd co-administrated with DSS measured on day 7 post dose; assay type: functional, organism-based; outline: as §2
[11] = system: Mus musculus; assay: Anti-inflammatory activity in ip dosed C57BL/6 mouse model of DSS-induced ulcerative colitis assessed reduction in IL6 levels in colonic tissues co-administrated once daily with DSS measured on day 7 post dose by ELISA; assay type: functional, organism-based
Outline: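 DSS colitis in male C57BL/6 mice (3% DSS in water, 7 days, ip qd co-dosing, vehicle controls). Serum and colons taken at sacrifice on day 7; colon homogenate supernatants and serum assayed for mouse TNFα and IL-6 by ELISA kits; n = 5 samples per group.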

[12] = system: Mus musculus; assay: Subacute toxicity in C57BL/6 mouse assessed as effect on heart at 30 to 90 mg/kg, ip qd for 2 weeks by hematoxylin and eosin staining analysis; assay type: organism-based; details: in vivo, 336 h
[13] = system: Mus musculus; assay: Subacute toxicity in C57BL/6 mouse assessed as effect on lung at 30 to 90 mg/kg, ip qd for 2 weeks by hematoxylin and eosin staining analysis; assay type: organism-based; details: in vivo, 336 h
[14] = species: Canis lupus familiaris; assay: Binding affinity to dog His-tagged biotinylated GRP94 N41 deletion mutant (69 to 337 residues) expressed in Escherichia coli BL21star (DE3) assessed as association constant by biolayer interferometry; outline: as §1
[15] = target: T1, Heat shock protein HSP 90-alpha; assay: Binding affinity to human His-tagged HSP90alpha N-terminal domain (1 to 236 residues) expressed in Escherichia coli BL21star (DE3) dissociation constant by biolayer interferometry; details: read-out: K
Outline: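 Biotinylated His-tagged N-terminal protein, labelled in PBS pH 7.4 at one molar ratio with excess biotin removed by overnight dialysis, was loaded at 400 nM final onto streptavidin biosensors pre-wetted 10 min in kinetics buffer (PBS, 0.05% BSA, 0.01% Tween-20). Four compound concentrations in kinetics buffer were then tested for binding, with all data collected at 30 °C.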

SMILES: CC(C)c1ccc(-c2ccc(N[C@H]3CC[C@H](O)CC3)c(C(N)=O)c2)cc1
- inhibition [1]: 100%
- pIC50 [2]: 8.70
- inhibition (INH) [3]: Not Active
- pKd [4]: 7.71
- pKd [5]: 4.69
- inhibition [6]: Dose-dependent effect
- inhibition (INH) [7]: Not Active
- Activity [8]: Active
- Activity [9]: inactive
- Activity [10]: Active
- Activity [11]: Dose-dependent effect
- Activity [12]: Non-Toxic
- Activity [13]: Non-Toxic
- K [14]: 6.38 ×10⁵ /M/s
- koff [15]: 0.0345 s⁻¹
